ChEMBL document CHEMBL1123521, “Isozyme-specific enzyme inhibitors. 10. Adenosine 5'-triphosphate derivatives as substrates or inhibitors of methionine adenosyltransferases of rat normal and hepatoma tissues” (J Med Chem, 1986)

What was measured:
[1] = target: T1, S-adenosylmethionine synthetase (MAT 1 and MAT 2) (Rattus norvegicus, UniProt P13444+P18298); assay: Competitive inhibition of rat methionine adenosyltransferase, activity expressed as Ki; format: protein assay
Outline: (§1)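 MAT-T partly purified from rat Novikoff hepatoma cells grown intraperitoneally in rats: cytosol extract, DEAE-cellulose, stored at -20 °C, diluted 10-fold for use. Assay run in duplicate, 37 °C for 30 min, in 150 mM KCl–15 mM MgCl2–5 mM DTT–50 mM Tris-HCl pH 8.2 with 60 μM [14C]methionine. Inhibitors given as 1:1 Mg complexes at two levels of 1-5 × Ki, with six to eight Mg-ATP levels (0.5-4.0 × KM).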

[2] = target: T2, S-adenosylmethionine synthase isoform type-2 (Rattus norvegicus, UniProt P18298); assay: Inhibitory constant against rat kidney Methionine adenosyltransferase II, activity expressed as Ki
T2 sequence (P18298 whole entry, canonical isoform): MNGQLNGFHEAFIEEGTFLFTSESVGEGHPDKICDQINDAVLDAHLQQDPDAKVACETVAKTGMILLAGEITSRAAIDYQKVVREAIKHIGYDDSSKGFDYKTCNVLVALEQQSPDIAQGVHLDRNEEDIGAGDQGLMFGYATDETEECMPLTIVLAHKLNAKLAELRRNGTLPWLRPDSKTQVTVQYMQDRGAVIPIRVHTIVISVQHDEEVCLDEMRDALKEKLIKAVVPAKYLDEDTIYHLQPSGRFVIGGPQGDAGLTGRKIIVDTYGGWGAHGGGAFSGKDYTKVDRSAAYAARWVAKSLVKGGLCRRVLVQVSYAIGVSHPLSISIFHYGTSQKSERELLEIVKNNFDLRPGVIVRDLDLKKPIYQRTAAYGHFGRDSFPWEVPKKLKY
Outline: (§2)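 MAT-II from rat kidney extract, taken through DEAE chromatography and diluted 10-fold daily. Duplicate 30-min incubations at 37 °C in 150 mM KCl–15 mM MgCl2–5 mM DTT–50 mM Tris-HCl pH 8.2 with 60 μM [14C]methionine. Mg-complexed inhibitor used at two levels (1-5 × Ki) against six to eight Mg-ATP levels (0.5-4.0 × KM). Product counted on phosphocellulose disks.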

[3] = target: T3, S-adenosylmethionine synthase isoform type-1 (Rattus norvegicus, UniProt P13444); assay: Inhibitory constant against rat liver Methionine adenosyltransferase I, activity expressed as Ki
T3 sequence (P13444 whole entry, canonical isoform): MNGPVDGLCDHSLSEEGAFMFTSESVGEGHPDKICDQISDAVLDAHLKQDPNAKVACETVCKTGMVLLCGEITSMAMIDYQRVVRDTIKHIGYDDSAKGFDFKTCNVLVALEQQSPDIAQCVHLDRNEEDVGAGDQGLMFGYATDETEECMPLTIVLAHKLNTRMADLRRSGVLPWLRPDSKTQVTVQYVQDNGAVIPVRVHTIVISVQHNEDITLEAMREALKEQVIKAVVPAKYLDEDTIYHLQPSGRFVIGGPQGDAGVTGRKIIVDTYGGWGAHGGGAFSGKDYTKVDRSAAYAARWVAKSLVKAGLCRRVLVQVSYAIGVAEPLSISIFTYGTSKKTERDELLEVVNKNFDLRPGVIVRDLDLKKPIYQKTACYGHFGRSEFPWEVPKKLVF
Outline: (§3)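 Rat liver MAT-I, prepared free of MAT-II and MAT-III and diluted 5-fold. Duplicate assays at 37 °C, 30 min, in 150 mM KCl–7.5 mM MgSO4–2 mM DTT–50 mM HEPES pH 7.5 with 380 μM [14C]methionine. Two inhibitor levels (1:1 Mg complexes, 1-5 × Ki) run against six to eight Mg-ATP levels spanning 0.5-4.0 × KM. Ki taken from kinetic plots.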

[4] = target: T2, S-adenosylmethionine synthase isoform type-2; assay: Inhibitory constant against rat kidney Methionine adenosyltransferase II; outline: as §2
[5] = target: T3, S-adenosylmethionine synthase isoform type-1; assay: Inhibitory constant against rat liver Methionine adenosyltransferase I; outline: as §3
[6] = target: T1, S-adenosylmethionine synthetase (MAT 1 and MAT 2); assay: […] rat Methionine adenosyltransferase was reported; format: protein assay; outline: as §1
[7] = target: T1, S-adenosylmethionine synthetase (MAT 1 and MAT 2); assay: Inhibitory constant against rat methionine adenosyltransferase was reported; format: protein assay; outline: as §1

| Ki [1] [µM] | Ki [2] [µM] | Ki [4] [µM] | Structure (SMILES) | Ki [6] [µM] | further results |
| --- | --- | --- | --- | --- | --- |
| 80 | 190 | – | CC(OP(=O)(O)OP(=O)(O)OP(=O)(O)O)[C@H]1O[C@@H](n2cnc3c(N)ncnc32)[C@H](O)[C@@H]1O (stereo not given in full) | – | Ki [3]: 9 µM |
| – | – | 520 | Nc1ncnc2c1nc(SCCC(N)C(=O)O)n2C1O[C@H](COP(=O)(O)OP(=O)(O)OP(=O)(O)O)[C@@H](O)[C@H]1O (stereo not given in full) | – | Ki [5]: 3300 µM |
| – | – | 530 | CCCCNc1ncnc2c1ncn2C1O[C@H](COP(=O)(O)OP(=O)(O)OP(=O)(O)O)[C@@H](O)[C@H]1O (stereo not given in full) | – | Ki [7]: 210 µM |
| 170 | 140 | – | CO[C@@H]1[C@H](O)[C@@H](COP(=O)(O)OP(=O)(O)OP(=O)(O)O)O[C@H]1n1cnc2c(N)ncnc21 | – | – |
| – | – | 600 | CSc1nc(N)c2ncn([C@@H]3O[C@H](COP(=O)(O)OP(=O)(O)OP(=O)(O)O)[C@@H](O)[C@H]3O)c2n1 | 110 | – |
| 37 | 48 | – | CCCC(OP(=O)(O)OP(=O)(O)OP(=O)(O)O)[C@H]1O[C@@H](n2cnc3c(N)ncnc32)[C@H](O)[C@@H]1O (stereo not given in full) | – | – |
| – | – | – | CSc1nc2c(N)ncnc2n1[C@@H]1O[C@H](COP(=O)(O)OP(=O)(O)OP(=O)(O)O)[C@@H](O)[C@H]1O | 530 | – |
| 180 | 170 | – | CO[C@H]1[C@@H](O)[C@H](n2cnc3c(N)ncnc32)O[C@@H]1COP(=O)(O)OP(=O)(O)OP(=O)(O)O | – | – |

| Structure (SMILES) | Ki [1] [µM] | Ki [2] [µM] | Ki [4] [µM] | Ki [6] [µM] | further results |
| --- | --- | --- | --- | --- | --- |
| Nc1ncnc2c1ncn2[C@@H]1O[C@H](COP(=O)(O)OP(=O)(O)NP(=O)(O)O)[C@@H](O)[C@H]1O | – | – | 5.5 | 4 | – |
| Nc1ncnc2c1ncn2[C@@H]1O[C@H](COP(=O)(O)CP(=O)(O)OP(=O)(O)O)[C@@H](O)[C@H]1O [DIPHOSPHOMETHYLPHOSPHONIC ACID ADENOSYL ESTER] | – | – | 300 | 340 | – |
